# Source: PubChem
# Only some compounds are listed: those with a hit (about 2.8% of all), similar ones and a draw of the others.
# ARFGAP1 inhibitor – inhibits rat ARF GTPase activating protein 1; Q62848; Arfgap1-stimulated ARF1 GTP hydrolysis, GDP FP detection; inhibition, % at 16.5 µM; 0.26% of 360,000 active; AID 651572;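 active means inhibition above a per-plate limit, mean inhibition of low control wells plus 3 SD, cut at about 25% in these data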;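 further: 0% = DMSO wells with enzyme and 100% = wells lacking Arfgap1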
# Target sequence (Q62848 1-136 limits assumed): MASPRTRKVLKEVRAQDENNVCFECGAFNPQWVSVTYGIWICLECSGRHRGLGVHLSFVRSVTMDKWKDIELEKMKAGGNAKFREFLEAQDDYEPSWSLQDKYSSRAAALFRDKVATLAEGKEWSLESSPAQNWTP
#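 Material – truncated rat Arfgap1 GAP domain · Buffer or medium – HEPES-based buffer, pH 7.5 · Reagent – human ARF1(Δ1-17)-GTP substrate · Dosing – 16.5 µM single point, 1.26% DMSO · Schedule – GTP hydrolysis reaction 2 h at 25 °C · Technique – GDP detection by fluorescence polarization · Benchmarks – No-Arfgap1 wells (100%) versus DMSO full-reaction wells (0%) · Repeats – single replicate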
# pPAFAH inh – inhibitors of human plasma PAF acetylhydrolase (pPAFAH). Q13093. recombinant pPAFAH, FP-rhodamine probe fluorescence polarization. inhibition, % at 3.39 µM. 1.5% of 330,000 active. AID 463082;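 active means inhibition above the mean inhibition across the screen plus 3 SD, cut at about 25% in these data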;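 further: inhibitors block binding of the rhodamine activity-based probe so polarization drops; 0% = enzyme with DMSO and 100% = wells lacking pPAFAH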
# ASAP1 inh – blocks human ASAP1-stimulated Arf1 GTP hydrolysis. Q9ULH1. GDP FP detection. inhibition, % at 16.5 µM. 0.19% of 360,000 active; in the data active means inhibition above about 25%;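 further: 0% = vehicle with enzyme and substrate and 100% = no enzyme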
# Target sequence (Q9ULH1 325-724 limits assumed): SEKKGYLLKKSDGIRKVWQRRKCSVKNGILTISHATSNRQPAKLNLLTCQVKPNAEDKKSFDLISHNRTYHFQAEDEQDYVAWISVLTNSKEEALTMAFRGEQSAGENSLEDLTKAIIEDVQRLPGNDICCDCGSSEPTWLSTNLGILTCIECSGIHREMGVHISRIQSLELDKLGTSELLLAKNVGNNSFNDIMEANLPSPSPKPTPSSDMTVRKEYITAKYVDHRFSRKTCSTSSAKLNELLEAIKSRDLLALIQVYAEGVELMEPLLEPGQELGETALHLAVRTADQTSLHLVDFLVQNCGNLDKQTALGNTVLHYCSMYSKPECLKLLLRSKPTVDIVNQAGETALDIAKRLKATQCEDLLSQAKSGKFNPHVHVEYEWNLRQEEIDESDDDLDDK
# PAFAH2 inh – PAFAH2 (human) inhibition; 0.99% of 340,000 active; inhibition, % at 3.39 µM; AID 492956; recombinant PAFAH2, FP-rhodamine activity probe, fluorescence polarization;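 active means inhibition above the mean over all tested compounds plus 3 SD, cut at about 30% in these data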;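 further: inhibitors block probe labeling of enzyme so polarization drops; 0% = enzyme with DMSO and 100% = wells lacking PAFAH2 protein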
# PAFAH1B3 FP inh – inhibitors of human PAFAH1B3. recombinant PAFAH1B3, FP-rhodamine probe, fluorescence polarization. Q15102. AID 492972. 0.28% of 340,000 active. inhibition, % at 3.39 µM;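 active means inhibition above the screen-wide average of all tested compounds plus 3 SD, cut at about 25% in these data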;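 further: 0% = enzyme with DMSO only and 100% = wells lacking PAFAH1B3 protein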
# PAFAH1B2 inh – inhibitors of human PAFAH1B2; P68402; recombinant PAFAH1B2, FP-rhodamine activity probe, fluorescence polarization; inhibition, % at 3.39 µM; 1.2% of 340,000 active; AID 492953;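 active means inhibition above the mean of all tested compounds plus 3 SD, cut at about 24% in these data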;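 further: 0% = enzyme with DMSO and 100% = wells lacking PAFAH1B2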
# Starred values were filed as active, the others as inactive; . = no result given.
SMILES,ARFGAP1 inhibitor,pPAFAH inh,ASAP1 inh,PAFAH2 inh,PAFAH1B3 FP inh,PAFAH1B2 inh
O=C(Nc1ncc(Cc2cccc(C(F)(F)F)c2)s1)C1CCCO1 (stereo unspecified),-7.5,10.0,-4.8,-0.2,-5.9,3.4
COc1ccccc1C(=O)Nc1ccc(S(=O)(=O)Nc2cc(C)on2)cc1,4.9,1.6,-14.8,-2.8,-2.0,-1.3
O=C(O)CC/C(=N\Nc1ccc(S(=O)(=O)N2CCCC2)cc1[N+](=O)[O-])c1cccs1,-8.4,.,-12.6,9.1,9.8,27.9*
CCOc1ccc(S(=O)(=O)N2CCN=C2c2ccccc2)c(C)c1C,-1.1,1.5,12.6,-4.6,12.2,6.8
Cc1ccc(-c2cc(C(F)F)nc(NCc3cccnc3)n2)cc1,-0.2,25.6*,-1.0,-13.5,0.8,1.7
CC[C@@H]1C=C(C(=O)O)[C@H](c2ccc(C)cc2)N1S(=O)(=O)c1ccc(C)cc1,8.4,2.4,-10.8,1.1,7.4,7.6
C[C@H]1COC(=O)[C@@H](Cc2ccc(F)cc2)C/C=C\C[C@@H](CC(=O)N[C@@H](CO)Cc2ccccc2)C(=O)N1,-1.2,2.3,-2.4,3.5,3.6,25.2*
O=C(COC(=O)c1cccnc1Cl)NC1CCCc2ccccc21 (stereo unspecified),1.4,2.3,7.0,27.2,8.2,14.1
Cc1cc2oc(=O)cc(-c3ccccc3)c2c(C)c1-c1ccc(O)cc1,7.4,2.3,8.5,-6.2,6.9,-1.3
O=c1[nH]nc(SCc2cc(Cl)ccc2Cl)c(=O)[nH]1,7.0,0.1,5.2,1.4,4.0,28.6*
CC(C)(C)NC(=O)NC(=O)COC(=O)CCC1CCCC1,1.7,30.9*,0.5,15.8,-1.4,6.1
COc1cc(/C=C/C(=O)OCC(=O)N2CC(=O)Nc3ccccc32)ccc1O,21.8,-5.0,10.2,3.3,5.7,5.4
CCc1nnc(NC(=O)CC23CC4CC(CC(Br)(C4)C2)C3)s1,9.7,9.2,8.0,1.6,9.9,26.7*
O=C(O)c1ccc2oc(=O)c(S(=O)(=O)c3ccccc3)cc2c1,10.1,1.7,3.4,17.4,3.8,26.8*
Nc1nc(-c2ccc(Br)cc2)cs1,-5.2,8.1,0.5,3.3,6.1,83.4*
COc1ccc(C2=CC3=CC(=O)C(C)(O)C(=O)C3=CO2)cc1 (stereo unspecified),.,38.0*,.,.,.,.
Cc1ccc(N2CCN(C(=O)C(=O)c3cccc([N+](=O)[O-])c3)CC2)cc1,-1.4,.,-5.4,.,.,.
CN1CCN(CCNC(=O)c2ccc3nc(-c4ccc(F)cc4)c(-c4ccc(F)cc4)nc3c2)CC1,5.4,10.0,-1.4,-4.5,2.5,27.7*
Cc1cc(/C=N/n2cnnc2)c(C)n1-c1ccc(OCc2ccccc2F)cc1,3.6,27.0*,0.5,0.5,8.8,-0.5
COc1ccc(NS(=O)(=O)c2cccc(C(=O)OCC(=O)N3CCN(c4ccc(OC)cc4)CC3)c2)cc1,2.0,27.7*,-1.1,0.2,10.2,8.5
O=C(COc1ccccc1)Nc1nnc(S(=O)(=O)Nc2ccccc2)s1,1.4,26.7*,-12.2,10.8,1.8,6.8
CCCCN(Cc1nc2ccccc2c(=O)[nH]1)C(=O)c1nn(C)c(=O)c2ccccc12,-2.4,.,16.3,80.9*,76.0*,42.2*
CCCCN1C(=O)C(CC(=O)NCCCN(C)C)CC(C(=O)N2CCCCCC2)=C1C (stereo unspecified),-1.9,.,12.2,.,.,.
O=C(CSc1nc(O)cc(=O)n1-c1ccccc1)c1ccc(Br)cc1,5.2,24.7*,-17.0,17.6,5.5,3.5
Cc1cc(C(=O)OCC(=O)Nc2sc3c(c2C#N)CCC(C)C3)c2ccccc2n1 (stereo unspecified),-15.4,24.6*,-1.8,0.5,1.2,-1.0
SMILES,ARFGAP1 inhibitor,pPAFAH inh,ASAP1 inh,PAFAH2 inh,PAFAH1B3 FP inh,PAFAH1B2 inh
Cn1cccc1CC(=O)NNC(=S)Nc1ccc(Cl)cc1Cl,0.0,25.9*,-14.5,-7.0,3.8,8.7
COC(=O)[C@H]1C[C@H](OC(=O)NC2CCCC2)[C@@]2(O)CN(S(=O)(=O)c3ccc(C)cc3)CC2[C@H]1C(=O)OC (stereo partly specified),11.4,.,-3.7,.,.,.
CCN(CC)CCN(Cc1cc2cc3c(cc2[nH]c1=O)OCO3)C(=S)NCCOC,7.3,-6.5,-13.6,-0.5,0.8,4.8
COC(=O)C1=CN(C(C)c2ccccc2)C=C(C(=O)OC)C1c1cc(OC)c(OC)c(OC)c1 (stereo unspecified),-1.6,-3.5,-2.0,4.0,12.1,27.5*
N#Cc1ccc(C(=O)OCC(=O)NC2CCCC2)cc1,-3.6,3.4,3.1,-0.1,-0.8,4.6
NS(=O)(=O)c1ccc(CCNC(=O)c2cccc(S(=O)(=O)N3CCc4ccccc43)c2)cc1,8.2,.,-2.8,.,.,.
COc1ccc(S(=O)(=O)N2CCCC(C(=O)NC3CC3)C2)cc1Cl (stereo unspecified),-2.0,3.1,9.1,4.5,3.6,-1.3
CCCCCCCCN1C(=O)[C@@H](CC(=O)NCC2CCCCC2)C[C@@]2(C(=O)OC)C1=C[C@H](C1CCCC1)O[C@@H]2C,-15.4,.,10.0,.,.,.
O=C(O)CN1C(=O)C2C3CC(C2C1=O)C1C(c2ccc(Cl)cc2)c2sc(=O)[nH]c2SC31 (stereo unspecified),2.8,1.8,-3.9,5.2,6.3,47.0*
COC(=O)C1=C(C)NC(C)=C(C(=O)OCC2CCCO2)C1c1cccc(Br)c1 (stereo unspecified),9.7,5.9,12.0,-2.3,-1.2,1.0
CCc1ccccc1Nc1ccc(C(=O)O)cc1N,3.0,20.9,4.2,7.3,4.9,1.9
CCN(CC)S(=O)(=O)c1ccc(OC)c(NC(=O)c2ccc3c(c2)OCO3)c1,4.4,5.5,-14.1,7.4,1.9,7.5
O=C(COC(=O)c1ccc(S(=O)(=O)N2CCCCCC2)cc1)NCc1ccc(F)cc1,3.5,.,8.3,5.1,12.9,7.8
COc1ccc2ccccc2c1C(=O)/C=C\c1ccoc1,7.8,27.3*,9.3,5.8,-0.4,0.5
Nc1cc(C(=O)O)ccc1Nc1ccccc1,0.1,26.5*,-6.7,1.6,9.4,-0.2
CC(Sc1nnc(-c2ccco2)n1C)C(=O)Nc1nccs1 (stereo unspecified),2.8,4.2,-11.8,5.2,-1.2,2.0
O=C(COC(=O)c1cccc(S(=O)(=O)N2CCCC2)c1)Nc1cccc(Br)c1,-7.1,.,-17.9,.,.,.
O=C(CN1c2ccccc2Sc2ccccc21)NNC(=S)Nc1ccc(Cl)cc1Cl,12.8,34.5*,2.6,3.7,-2.9,-2.1
CCCc1cc2c(OC(=O)CC)c(-c3ccc(C(=O)OCC)o3)c(=O)oc2cc1OC,-16.8,17.7,-1.1,67.2*,60.5*,18.9
Nc1ccc(O)c(C(=O)O)c1,.,49.2*,.,.,.,.
COc1ccc(CC(=O)OCC(=O)Nc2cccc(C(C)=O)c2)cc1OC,1.8,.,9.2,10.9,9.6,2.5
COc1ccc(S(=O)(=O)NCC2(N3CCOCC3)CCCCC2)cc1OC,8.9,.,-5.9,-2.2,3.8,4.7
COc1ccc(C2=NN(c3nc(-c4ccccc4)c(CC(=O)O)s3)C(c3ccco3)C2)cc1 (stereo unspecified),2.5,29.8*,1.1,3.2,-7.3,-3.1
COc1ccc2nc3oc(C(=O)N4CCC(C(N)=O)CC4)cc3cc2c1,1.3,31.1*,-3.7,4.6,17.5,-1.2
